The values that follow come from ChEMBL document CHEMBL1146752, “Oxamyl dipeptide caspase inhibitors developed for the treatment of stroke” (Bioorg Med Chem Lett, 2004).

The subject of one test is THP-1. Kind of test: Inhibitory activity evaluated against human THP-1 cell line in cellular assay. Format: functional, cell-based. In outline: (§1)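 Human cells (monocytes; THP-1 line) in a caspase-1-dependent cellular assay run for 24 h at 37 °C. Read-out is IC50 (µM).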
In a further test the test system is SKW 6.4. Kind of test: Inhibitory activity was evaluated against human SKW 6.4 cell line in cellular assay. It counts as functional, cell-based. The method in brief: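 Cellular assay (Con A; SKW 6.4 cells) run for 24 h at 37 °C. Read-out is IC50 (µM).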
Another test is filed under the species Rattus norvegicus. Kind of test: Inhibitory activity evaluated against rat Con A embryonic cortical neurons in cellular assay. Format: functional.
The test system of another test is Jurkat. Kind of test: Inhibitory activity evaluated against human jurkat cell line in cellular assay. It counts as functional, cell-based. The method in brief:
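Human Jurkat cells, in an assay where caspase-8 is relevant but other caspases also contribute. Run for 24 h at 37 °C. Read-out is IC50 (µM).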

In another test the target is T1, Caspase-9 (Homo sapiens, UniProt P55211).
T1 sequence (P55211 whole entry): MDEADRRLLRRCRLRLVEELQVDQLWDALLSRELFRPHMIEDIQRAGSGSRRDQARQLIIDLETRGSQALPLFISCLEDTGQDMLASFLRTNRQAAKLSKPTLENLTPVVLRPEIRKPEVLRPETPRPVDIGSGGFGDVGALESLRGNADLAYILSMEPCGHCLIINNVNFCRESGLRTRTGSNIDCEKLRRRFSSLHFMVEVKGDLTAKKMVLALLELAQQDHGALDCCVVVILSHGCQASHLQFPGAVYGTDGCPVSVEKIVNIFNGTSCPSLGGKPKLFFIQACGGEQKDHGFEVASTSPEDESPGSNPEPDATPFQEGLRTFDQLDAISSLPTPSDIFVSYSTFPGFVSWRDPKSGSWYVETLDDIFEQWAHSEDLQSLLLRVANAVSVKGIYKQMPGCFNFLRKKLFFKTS
Kind of test: Binding affinity towards human Caspase-9.

For test [1], the species on record is Homo sapiens. Kind of test: Inhibitory activity against human monocyte at the concentration of 10 uM. Format: functional. The method in brief: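 Human monocyte caspase-1-dependent cellular assay. Compound tested at a single 10 µM concentration. Read-out is percent inhibition.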
For test [2], the species on record is Homo sapiens. Nature of the test: Inhibitory activity against human monocyte. Format: functional. In outline:
as §1

One may read the IC50 as the concentration that gives 50% inhibition. Read a low IC50 as inhibition by little substance. In the case of `CC(C)[C@H](NC(=O)C(=O)Nc1ccncc1)C(=O)N[C@@H](CC(=O)O)C(=O)COc1c(F)c(F)cc(F)c1F`, the IC50 amounted to 5670 nM with THP-1, 30100 nM in the test with SKW 6.4, 50000 nM in the test listed under Rattus norvegicus and 15800 nM with Jurkat.
For `CC(C)[C@H](NC(=O)C(=O)Nc1ccccn1)C(=O)N[C@@H](CC(=O)O)C(=O)COc1c(F)c(F)cc(F)c1F`, the IC50 is 1430 nM in the test on THP-1, 2200 nM in the test with SKW 6.4, 9400 nM in the test filed under Rattus norvegicus and 140 nM in the test with Jurkat.
Consider `CC(C)[C@H](NC(=O)C(=O)Nc1ccc(Cl)c2ccccc12)C(=O)N[C@@H](CC(=O)O)C(=O)COc1c(F)c(F)cc(F)c1F`, for which the IC50 worked out at 610 nM with THP-1, 2450 nM with SKW 6.4, 750 nM in the test filed under Rattus norvegicus and 30 nM in the test with Jurkat.
As for `CC(C)[C@H](NC(=O)C(=O)Nc1ccc(F)cc1)C(=O)N[C@@H](CC(=O)O)C(=O)COc1c(F)c(F)cc(F)c1F`, the concentration for half-maximal inhibition (IC50) in the test on THP-1 was determined as 1210 nM; in the test on SKW 6.4, 920 nM; in the test filed under Rattus norvegicus it was 2000 nM; in the test on Jurkat, 19 nM.
As for `CC(C)[C@H](NC(=O)C(=O)NCc1ccccc1)C(=O)N[C@@H](CC(=O)O)C(=O)COc1c(F)c(F)cc(F)c1F`, the half-maximal inhibitory concentration (IC50) with THP-1 was found to be 570 nM; with SKW 6.4 it was 910 nM; in the test filed under Rattus norvegicus it was 1500 nM; in the test on Jurkat, 77.1 nM.
As for `CC(C)[C@H](NC(=O)C(=O)Nc1c(Cl)c(Cl)cc(Cl)c1Cl)C(=O)N[C@@H](CC(=O)O)C(=O)COc1c(F)c(F)cc(F)c1F`, the IC50 was determined as 1050 nM with THP-1, 410 nM with SKW 6.4, 660 nM in the test filed under Rattus norvegicus and 220 nM in the test with Jurkat.
Consider `CC(C)[C@H](NC(=O)C(=O)Nc1ccccc1)C(=O)N[C@@H](CC(=O)O)C(=O)COc1c(F)c(F)cc(F)c1F`, for which the IC50 stood at 70 nM in the test on THP-1, 940 nM with SKW 6.4, 1500 nM in the test listed under Rattus norvegicus and 430 nM in the test on Jurkat.
Consider `CC(C)[C@H](NC(=O)C(=O)NC12CC3CC(CC(C3)C1)C2)C(=O)N[C@@H](CC(=O)O)C(=O)COc1c(F)c(F)cc(F)c1F`, for which the IC50 is 1790 nM in the test on THP-1, 720 nM in the test with SKW 6.4, 3500 nM in the test filed under Rattus norvegicus and 1760 nM in the test on Jurkat.
On to `CC(C)[C@H](NC(=O)C(=O)NC1CCCc2ccccc21)C(=O)N[C@@H](CC(=O)O)C(=O)COc1c(F)c(F)cc(F)c1F` (some centres not stated), for which the IC50 worked out at 2910 nM in the test on THP-1, 860 nM in the test on SKW 6.4, 2400 nM in the test filed under Rattus norvegicus and 370 nM in the test with Jurkat.
In general, inhibition refers to how much of the control response was suppressed. High values mean strong suppression, low ones little suppression. `CC(C)C[C@H](NC(=O)COc1cccc2ccccc12)C(=O)N[C@H](C=O)CC(=O)O` returned a half-maximal inhibitory concentration (IC50) at Caspase-9 of 2720 nM. 10 µM produced 17% inhibition in the test listed under Homo sapiens [1].
Consider `CC(C)[C@H](NC(=O)C(=O)Nc1c(F)cc(F)c(F)c1F)C(=O)N[C@@H](CC(=O)O)C(=O)COc1c(F)c(F)cc(F)c1F`, for which the IC50 in the test with THP-1 amounted to 270 nM; with SKW 6.4, 580 nM; in the test listed under Rattus norvegicus it was 2100 nM; in the test with Jurkat it was 110 nM.
With `CCCCCCCNC(=O)C(=O)N[C@H](C(=O)N[C@@H](CC(=O)O)C(=O)COc1c(F)c(F)cc(F)c1F)C(C)C`, the concentration for half-maximal inhibition (IC50) came out at 7710 nM with THP-1, 7800 nM in the test on SKW 6.4, 7000 nM in the test listed under Rattus norvegicus and 1280 nM with Jurkat.
`CC(C)[C@H](NC(=O)C(=O)Nc1cccc2cc3ccccc3cc12)C(=O)N[C@@H](CC(=O)O)C(=O)COc1c(F)c(F)cc(F)c1F`: the IC50 with THP-1 amounted to 220 nM; with SKW 6.4 it was 1960 nM; in the test filed under Rattus norvegicus, 850 nM; in the test on Jurkat, 10 nM.
For the compound `CC(C)[C@H](NC(=O)C(=O)Nc1cccc2c1CCCC2)C(=O)N[C@@H](CC(=O)O)C(=O)COc1c(F)c(F)cc(F)c1F`, the 50% inhibitory concentration (IC50) with THP-1 amounted to 1100 nM; in the test on SKW 6.4, 1070 nM; in the test filed under Rattus norvegicus it was 2000 nM; with Jurkat, 175 nM.
In turn, `CC(C)C[C@H](NC(=O)CNc1cccc2ccccc12)C(=O)N[C@H](C=O)CC(=O)O` gave a half-maximal inhibitory concentration (IC50) at Caspase-9 of 160 nM. For the same compound, testing at 10 µM in the test listed under Homo sapiens [1] gave an inhibition of 18%.
For the compound `CC(C)C[C@H](NC(=O)C(=O)Nc1cccc2ccccc12)C(=O)N[C@H](C=O)CC(=O)O`, the figures for the IC50 at Caspase-9 and in the test filed under Homo sapiens [2] were 230 nM and 3080 nM, respectively. Besides, in the test filed under Homo sapiens [1], at 10 µM the inhibition was 79%.
For `CC(C)[C@H](NC(=O)C(=O)Nc1ccccc1F)C(=O)N[C@@H](CC(=O)O)C(=O)COc1c(F)c(F)cc(F)c1F`, the IC50 is 680 nM with THP-1, 500 nM in the test with SKW 6.4, 970 nM in the test listed under Rattus norvegicus and 97 nM in the test on Jurkat.
Regarding `COc1cc(CNC(=O)C(=O)N[C@H](C(=O)N[C@@H](CC(=O)O)C(=O)COc2c(F)c(F)cc(F)c2F)C(C)C)cc(OC)c1OC`, the IC50 with THP-1 came to 3500 nM; in the test with SKW 6.4, 18300 nM; in the test listed under Rattus norvegicus it was 9000 nM; in the test with Jurkat, 1550 nM.
In the case of `CC(C)[C@H](NC(=O)C(=O)Nc1ccc2cc3ccccc3cc2c1)C(=O)N[C@@H](CC(=O)O)C(=O)COc1c(F)c(F)cc(F)c1F`, the IC50 stood at 660 nM in the test on THP-1, 750 nM with SKW 6.4, 550 nM in the test filed under Rattus norvegicus and 150 nM in the test on Jurkat.
For `CC(C)[C@H](NC(=O)C(=O)NC1CCCCC1)C(=O)N[C@@H](CC(=O)O)C(=O)COc1c(F)c(F)cc(F)c1F`, the IC50 in the test on THP-1 was found to be 720 nM; with SKW 6.4, 1780 nM; in the test listed under Rattus norvegicus it was 6120 nM; with Jurkat, 60 nM.
With `CC(C)[C@H](NC(=O)C(=O)Nc1ccc(I)cc1F)C(=O)N[C@@H](CC(=O)O)C(=O)COc1c(F)c(F)cc(F)c1F`, the IC50 is 410 nM in the test on THP-1, 150 nM in the test with SKW 6.4, 700 nM in the test listed under Rattus norvegicus and 10 nM in the test on Jurkat.
In the case of `CC(C)[C@H](NC(=O)C(=O)Nc1c(F)c(F)c(F)c(F)c1F)C(=O)N[C@@H](CC(=O)O)C(=O)COc1c(F)c(F)cc(F)c1F`, the half-maximal inhibitory concentration (IC50) came out at 470 nM in the test on THP-1, 14000 nM in the test with SKW 6.4, 2900 nM in the test filed under Rattus norvegicus and 390 nM with Jurkat.
For the compound `CC(C)[C@H](NC(=O)C(=O)NN(c1ccccc1)c1ccccc1)C(=O)N[C@@H](CC(=O)O)C(=O)COc1c(F)c(F)cc(F)c1F`, the IC50 in the test with THP-1 was 780 nM; in the test with SKW 6.4, 2240 nM; in the test listed under Rattus norvegicus, 4870 nM; with Jurkat, 190 nM.
In the case of `CC(C)[C@H](NC(=O)C(=O)NNc1ccccc1)C(=O)N[C@@H](CC(=O)O)C(=O)COc1c(F)c(F)cc(F)c1F`, the 50% inhibitory concentration (IC50) in the test with THP-1 was 6580 nM; in the test on SKW 6.4, 9900 nM; in the test listed under Rattus norvegicus, 20000 nM; in the test on Jurkat, 2350 nM.
Turning to `CC(C)[C@H](NC(=O)C(=O)Nc1ccccc1Cl)C(=O)N[C@@H](CC(=O)O)C(=O)COc1c(F)c(F)cc(F)c1F`, the IC50 with THP-1 was 160 nM; with SKW 6.4 it was 110 nM; in the test listed under Rattus norvegicus, 300 nM; in the test on Jurkat it was 16 nM.
Taken in the same sequence, the figures for `CC(C)[C@H](NC(=O)C(=O)NN(C(=O)c1ccccc1)c1ccccc1)C(=O)N[C@@H](CC(=O)O)C(=O)COc1c(F)c(F)cc(F)c1F` were 630 nM, 2010 nM, 2300 nM and 70 nM.
On to `CC(C)[C@H](NC(=O)C(=O)Nc1ccccc1C(C)(C)C)C(=O)N[C@@H](CC(=O)O)C(=O)COc1c(F)c(F)cc(F)c1F`, for which the IC50 came to 1850 nM with THP-1, 340 nM with SKW 6.4, 5680 nM in the test filed under Rattus norvegicus and 2.2 nM in the test on Jurkat.
With `CC(C)[C@H](NC(=O)C(=O)Nc1ccc2c(c1)CCC2)C(=O)N[C@@H](CC(=O)O)C(=O)COc1c(F)c(F)cc(F)c1F`, the IC50 with THP-1 was determined as 1280 nM; in the test with SKW 6.4, 270 nM; in the test listed under Rattus norvegicus it was 1000 nM; in the test on Jurkat it was 41 nM.
